Test [1] can be described thus: reducers of endogenous Her2 protein level, primary screen, SKBR3 breast tumor cells, AlphaScreen, ATP viability (AID 461).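 As to Her2 level: lower value means less Her2 protein in the cells.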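 As to viability: percent of carrier control wells set as 100% viability.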 The conditions noted are these: 18-24 h, measured here: SKBR3 viability, ATP luminescence, at 10 µM. In general terms: Bead proximity is the source of the signal in Alpha formats.
Test [2] deals with Receptor tyrosine-protein kinase erbB-2 (Homo sapiens) (UniProt P04626). The description is as above. The conditions noted are these: 18-24 h, at 10 µM, stronger effect = lower value.
Sequence of Receptor tyrosine-protein kinase erbB-2 (Homo sapiens) (P04626 whole entry, looked up): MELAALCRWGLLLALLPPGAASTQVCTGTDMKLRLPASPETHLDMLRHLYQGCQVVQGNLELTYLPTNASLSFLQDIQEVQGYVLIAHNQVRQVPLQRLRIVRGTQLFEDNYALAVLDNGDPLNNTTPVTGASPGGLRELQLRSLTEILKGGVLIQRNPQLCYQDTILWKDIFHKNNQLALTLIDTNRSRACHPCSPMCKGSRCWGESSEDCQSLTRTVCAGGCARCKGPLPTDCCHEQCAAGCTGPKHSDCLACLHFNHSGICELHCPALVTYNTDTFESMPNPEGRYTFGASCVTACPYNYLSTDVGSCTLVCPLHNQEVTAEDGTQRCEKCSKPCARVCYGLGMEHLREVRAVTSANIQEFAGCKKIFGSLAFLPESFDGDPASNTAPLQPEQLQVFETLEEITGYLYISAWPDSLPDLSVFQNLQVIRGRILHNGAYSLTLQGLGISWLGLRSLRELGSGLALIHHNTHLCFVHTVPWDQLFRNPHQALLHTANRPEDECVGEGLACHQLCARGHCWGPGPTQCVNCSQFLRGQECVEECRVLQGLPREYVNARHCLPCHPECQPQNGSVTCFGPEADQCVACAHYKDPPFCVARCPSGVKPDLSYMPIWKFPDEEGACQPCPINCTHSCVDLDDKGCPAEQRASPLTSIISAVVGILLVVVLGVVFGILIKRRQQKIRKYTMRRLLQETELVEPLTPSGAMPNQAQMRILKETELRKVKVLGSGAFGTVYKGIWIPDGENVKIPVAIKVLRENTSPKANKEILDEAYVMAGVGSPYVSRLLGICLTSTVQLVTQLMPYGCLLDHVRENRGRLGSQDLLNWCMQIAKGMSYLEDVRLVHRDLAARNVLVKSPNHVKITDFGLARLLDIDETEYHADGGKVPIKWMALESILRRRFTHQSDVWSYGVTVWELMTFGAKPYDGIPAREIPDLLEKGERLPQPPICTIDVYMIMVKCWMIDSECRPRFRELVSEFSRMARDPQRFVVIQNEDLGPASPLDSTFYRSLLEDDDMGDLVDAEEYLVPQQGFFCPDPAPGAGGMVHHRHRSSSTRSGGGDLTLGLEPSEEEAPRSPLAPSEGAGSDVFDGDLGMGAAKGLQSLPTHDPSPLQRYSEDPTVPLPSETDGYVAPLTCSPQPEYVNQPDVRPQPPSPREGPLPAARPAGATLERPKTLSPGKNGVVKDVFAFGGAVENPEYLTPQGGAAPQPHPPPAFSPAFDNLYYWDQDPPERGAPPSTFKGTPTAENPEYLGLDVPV
Test [3] can be described thus: SK-BR-3 cell growth inhibitors, pilot screen, 24 h, human (AID 572;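 active = viability at or below 10% of carrier control in both of two separate runs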;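 also: compound exposure lasted between 18 and 24 h rather than exactly 24 h; 100% = carrier-treated control wells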). The note with it: SK-BR-3 viability, CellTiter-Glo luminescence, at 10 µM, stronger effect = lower value. On the technique in general: In ATP-based viability assays light output follows the ATP content of the culture.
The nature of test [4]: HUVEC growth inhibition – cell-based, human, primary screen (AID 575;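 active = viability at or below 30% in both replicate assays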;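 also: 100% = median of untreated cell wells with 0.1% DMSO on each plate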). The note with it: HUVEC proliferation, CellTiter-Glo luminescence, 72 h; at 10 µM; stronger effect = lower value. An outline of the steps:
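Assay system: primary human umbilical vein endothelial cells / Buffer or medium: endothelial basal medium with 2% FBS plus growth supplements / Compound dosing: one dose, 10 µM final, 0.1% DMSO / Timing: 72 h treatment at 37 °C / Signal: CTG luminescence / Benchmarks: 32 DMSO-only cell-control wells (high), 32 MePR drug-control wells (low) per plate / Plate: collagen-coated 384-well format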

A short description of test [5]: growth inhibitors of H69AR lung tumor, primary screen, human, duplicate replicates (AID 580;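 active = viability at or under a set limit in both replicates, limit being median viability minus 3 SD, cut at about 48% in these data, passing the limit was not always enough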;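 also: 100% = mean luminescence of untreated wells and 0% = no signal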). The note with it: H69AR lung tumor cells viability, ATP luminescence, 72 h; at 10 µM; stronger effect = lower value.
Test [6] is described as follows: reversal of MRP1-mediated doxorubicin resistance, pilot screen, H69AR cells, doxorubicin co-treatment (AID 601;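 active = viability loss from added drug above about 55%, and viability with drug at most 40%, in both replicates, limit read from the data, passing the limit was not always enough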). The note with it: CellTiter-Glo, 72 h, at 10 µM; for differential viability (reversal): stronger effect = higher value.
Test [7] is described as follows: 384-well plate pilot, post-Golgi transport modulator project, inhibition of yeast transport mutant growth (AID 636; in the data active = inhibition above about 31%). The conditions noted are these: absorbance 615 nm, about 18 h, stronger effect = higher value.
A short description of test [8]: growth suppression of yeast trafficking mutant, preliminary HTS, modulators of trafficking downstream of Golgi apparatus project, 1536-format plate, OD 615 nm (AID 637; in the data active = inhibition above about 30%). The conditions noted are these: yeast transport mutant growth, absorbance 615 nm, 18 h; stronger effect = higher value.
Setting [9] is: H69AR cells + 2 uM doxorubicin, measured here: viability with 2 uM doxorubicin, stronger effect = lower value.
Where [10] appears, read: H69AR cells, compound alone cytotoxicity.

Calls of active or inactive are those of the source.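 The calls were made as follows, unless noted: active = Her2 level under about 52% in both replicate screens, with viability over 70% of control (limit read from the data); inconclusive = Her2 under the limit in one screen only, or viability under 70%; inactive = Her2 level above the set limit.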

Turning to `Cc1ccccc1N1C(N)=NC(N)=NC1(C)C`, the viability is 107% in test [1]; 107% (inactive) in test [3]; 98.3% (inactive) in test [4]; 90.6% (inactive) in test [5]; 91.5% in test [6] (setting [9]); 90.6% in test [6] (setting [10]). Also, the Her2 level in test [2] is 84% (inactive). For the same compound, the differential viability (reversal) in test [6] (H69AR cells + 2 uM doxorubicin) was -0.97% (inactive). In addition, the inhibition is -3.9% (inactive) in test [7] and -3.17% (inactive) in test [8].

With `O=C(OCCCN1CCCC1)C1(c2ccccc2)CCCC1`, the viability in test [1] was 82.5%; in test [3] it was 82.5% (inactive); in test [4], 121% (inactive); in test [5] it was 88.6% (inactive); in test [6] (setting [9]), 82.2%; in test [6] (setting [10]), 88.6%. In test [2], the Her2 level was 117% (inactive). Further, in test [6] (H69AR cells + 2 uM doxorubicin), the differential viability (reversal) was 6.39% (inactive). For the same compound, the inhibition in test [7] was -2.84% (inactive); in test [8], -13.3% (inactive).

As to `COC(=O)c1ccccc1S(=O)(=O)N(CCCO)Cc1cc2c(C)ccc(C)c2[nH]c1=O`, the viability in test [1] is 84.5%; in test [3], 84.5% (inactive); in test [4] it was 75.3% (inactive); in test [5], 79.3% (inactive); in test [6] (setting [9]), 81.6%; in test [6] (setting [10]), 79.3%. Also, the Her2 level in test [2] was 106% (inactive). For the same compound, the differential viability (reversal) in test [6] (H69AR cells + 2 uM doxorubicin) was -2.33% (inactive). The inhibition in test [7] is -4.73% (inactive); in test [8] it was -5.25% (inactive).

For the compound `CCc1nnc(NC(=O)CSc2nnc3scc(-c4ccc(C)cc4)n23)s1`, the viability was 100% in test [1]; 100% (inactive) in test [3]; 108% (inactive) in test [4]; 96.6% (inactive) in test [5]; 96.7% in test [6] (setting [9]); 96.6% in test [6] (setting [10]). Further, the Her2 level in test [2] is 95.5% (inactive). The differential viability (reversal) in test [6] (H69AR cells + 2 uM doxorubicin) is -0.05% (inactive). For the same compound, the inhibition is -3.15% (inactive) in test [7] and -1.27% (inactive) in test [8].

Regarding `CCN(CC)C(=O)CSc1nnc([C@@H](N)Cc2ccccc2)o1`, the viability in test [1] is 82%; in test [3], 82% (inactive); in test [4], 98.5% (inactive); in test [5], 98.2% (inactive); in test [6] (setting [9]), 94.8%; in test [6] (setting [10]) it was 98.2%. For the same compound, the Her2 level in test [2] was 106% (inactive). The differential viability (reversal) in test [6] (H69AR cells + 2 uM doxorubicin) was 3.4% (inactive). Besides, the inhibition in test [7] was -1.87% (inactive); in test [8], 35.4% (active).

Take `CCOc1ccccc1C1NC(=O)NC(C)=C1C(=O)OC1CCCC1C` (stereo not given): the viability is 94.5% in test [1]; 94.5% (inactive) in test [3]; 82.5% (inactive) in test [4]; 78.1% (inactive) in test [5]; 75.8% in test [6] (setting [9]); 78.1% in test [6] (setting [10]). Also, the Her2 level in test [2] was 69% (inactive). Further, the differential viability (reversal) in test [6] (H69AR cells + 2 uM doxorubicin) is 2.33% (inactive). Besides, the inhibition in test [7] was -1.73% (inactive); in test [8], 0.81% (inactive).

With `CCCCn1nnnc1SCC(=O)Nc1cccc(C)n1`, the viability was 108% in test [1]; 108% (inactive) in test [3]; 111% (inactive) in test [4]; 113% (inactive) in test [5]; 105% in test [6] (setting [9]); 113% in test [6] (setting [10]). Besides, the Her2 level in test [2] is 115% (inactive). Further, the differential viability (reversal) in test [6] (H69AR cells + 2 uM doxorubicin) is 7.5% (inactive). Further, the inhibition in test [7] is 2.3% (inactive); in test [8] it was 3.5% (inactive).

In the case of `O=C(OCC#CCSc1nc2ccccc2s1)c1ccco1`, the viability in test [1] was 88%; in test [3] it was 88% (inactive); in test [4] it was 74.7% (inactive); in test [5], 81.8% (inactive); in test [6] (setting [9]), 80%; in test [6] (setting [10]), 81.8%. For the same compound, in test [2], the Her2 level was 90.5% (inactive). In addition, in test [6] (H69AR cells + 2 uM doxorubicin), the differential viability (reversal) is 1.8% (inactive). Besides, the inhibition in test [7] is -2.34% (inactive); in test [8] it was -10.8% (inactive).

For the compound `CCCN1C2CCCC1CC(NC(=O)Nc1cccc(C(C)=O)c1)C2` (stereo not given), the viability in test [1] was 105%; in test [3], 105% (inactive); in test [4], 94.8% (inactive); in test [5], 94.3% (inactive); in test [6] (setting [9]) it was 96.5%; in test [6] (setting [10]), 94.3%. Besides, in test [2], the Her2 level was 77% (inactive). The differential viability (reversal) in test [6] (H69AR cells + 2 uM doxorubicin) is -2.24% (inactive). Besides, the inhibition in test [7] is -1.95% (inactive); in test [8], -0.95% (inactive).

`C=C(Cl)COC(=O)[C@H]1C2C=CC(C2)C1C(=O)O` (stereo not given in full): the viability in test [1] is 99.5%; in test [3], 99.5% (inactive); in test [4] it was 106% (inactive); in test [5], 101% (inactive); in test [6] (setting [9]) it was 98%; in test [6] (setting [10]), 101%. In test [2], the Her2 level is 120% (inactive). In addition, in test [6] (H69AR cells + 2 uM doxorubicin), the differential viability (reversal) is 3.48% (inactive). Further, the results for the inhibition in test [7] and in test [8] were -2.8% (inactive) and -6.67% (inactive), respectively.

In the case of `CCOC(=O)c1ccc(N2C(=O)C3CC=CCC3C2=O)cc1` (stereo not given), the viability in test [1] is 112%; in test [3] it was 112% (inactive); in test [4] it was 92.8% (inactive); in test [5] it was 99.3% (inactive); in test [6] (setting [9]), 91.9%; in test [6] (setting [10]), 99.3%. The Her2 level in test [2] was 116% (inactive). Further, in test [6] (H69AR cells + 2 uM doxorubicin), the differential viability (reversal) was 7.42% (inactive). Besides, the inhibition in test [7] was -6.4% (inactive); in test [8], -10.2% (inactive).

For the compound `CCN(c1cccc(C)c1)S(=O)(=O)c1ccc2[nH]c(=O)c(=O)[nH]c2c1`, the viability in test [1] was 108%; in test [3], 108% (inactive); in test [4], 88.7% (inactive); in test [5] it was 92.1% (inactive); in test [6] (setting [9]) it was 90.8%; in test [6] (setting [10]), 92.1%. In test [2], the Her2 level was 75% (inactive). For the same compound, in test [6] (H69AR cells + 2 uM doxorubicin), the differential viability (reversal) was 1.35% (inactive). Further, the inhibition in test [7] is -2.24% (inactive); in test [8], 0.91% (inactive).

As for `Cn1nnnc1SCc1cn2cccnc2n1`, the viability in test [1] is 112%; in test [3], 112% (inactive); in test [4] it was 101% (inactive); in test [5], 89.3% (inactive); in test [6] (setting [9]), 89.4%; in test [6] (setting [10]), 89.3%. In addition, the Her2 level in test [2] is 90.5% (inactive). Also, the differential viability (reversal) in test [6] (H69AR cells + 2 uM doxorubicin) was -0.09% (inactive). In addition, the inhibition was -5.33% (inactive) in test [7] and -3.33% (inactive) in test [8].

Turning to `CCOC(=O)CSc1nc(C)c(C(=O)OCC)s1`, the viability was 89% in test [1]; 89% (inactive) in test [3]; 105% (inactive) in test [4]; 101% (inactive) in test [5]; 97.8% in test [6] (setting [9]); 101% in test [6] (setting [10]). Further, in test [2], the Her2 level is 93.5% (inactive). Further, the differential viability (reversal) in test [6] (H69AR cells + 2 uM doxorubicin) is 3.4% (inactive). Moreover, the figures for the inhibition in test [7] and in test [8] were 0.92% (inactive) and -4.68% (inactive), respectively.

As to `CS(=O)(=O)N(CC(=O)Nc1ccc2c(c1)OCCO2)Cc1ccccc1`, the viability in test [1] is 93.5%; in test [3], 93.5% (inactive); in test [4], 107% (inactive); in test [5] it was 99.5% (inactive); in test [6] (setting [9]), 87.2%; in test [6] (setting [10]), 99.5%. In addition, the Her2 level in test [2] is 92% (inactive). For the same compound, the differential viability (reversal) in test [6] (H69AR cells + 2 uM doxorubicin) was 12.3% (inactive). The inhibition in test [7] is -4.93% (inactive); in test [8], -0.79% (inactive).

In general, viability refers to a read-out of living cells in per cent, often relative to untreated cells. The inhibition is the drop in the measured response relative to a control, in per cent.

(Values after PubChem BioAssay.)
